Consider eight compounds from ChEMBL document CHEMBL1124299, “Synthesis and thromboxane A2 antagonist activity of N-benzyltrimetoquinol analogues” (J Med Chem, 1988).

The species entered for assay [1] is Rattus norvegicus. Kind of assay: Inhibition of U-46,619-induced contraction of Rat thoracic aorta in the presence of indomethacin, at conc 100 uM. The format is functional. An outline of the steps: (§1)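 Rat thoracic aortic strips equilibrated 1 h in Krebs-Henseleit solution containing 3 X 10^-6 M indomethacin; TMQ analogues tested at 100 µM against U46619-induced contraction. Cumulative U46619 concentration-response curves by the van Rossum method. U46619 EC50 read graphically from individual percent response vs log concentration plots and expressed as pD2. Significance level 5% versus control.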

Assay [2] is filed under the species Rattus norvegicus. Kind of assay: Inhibition of U-46,619-induced contraction of Rat thoracic aorta in the presence of indomethacin, KB. In kind it is functional.
For assay [3], the species on record is Homo sapiens. Briefly: Inhibition of 1.5-1.9 uM of ADP-induced human platelet aggregation. In kind it is functional. An outline of the steps: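 Platelet-rich plasma from human volunteers free of medication for at least 10 days. Turbidometric (Born) aggregation in a dual-channel aggregometer, with ADP at the minimum concentration giving maximal aggregation. Inhibitor added 1 min before ADP. IC50 derived from the change in light-transmittance amplitude at 6 min. Mean ± SEM of three preparations.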

The species named for assay [4] is Homo sapiens. Briefly: Inhibition of 0.5-0.7 uM of U-46,619 induced human platelet aggregation. The format is functional. The gist of the method:
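Human platelet-rich plasma from donors medication-free for at least 10 days. Born turbidometric aggregation, with U46619 at the minimum concentration giving maximal aggregation. Inhibitor added 1 min before U46619. IC50 taken from the change in light-transmittance amplitude at 4 min.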

Assay [5] is filed under the species Homo sapiens. Briefly: Inhibition of 0.5-0.7 uM of ADP induced [14C]5-HT secretion. The format is functional, organism-based. Conditions: in the assay text read “1.5-1.9 uM” for “0.5-0.7 uM”. The gist of the method: (§2)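 Human platelet-rich plasma from medication-free volunteers. Dense-granule secretion measured as release of radioactivity from prelabeled platelets, induced by ADP or U46619. Inhibitors added 1 min before the inducer, which was used at the minimum concentration giving maximal aggregation. Values are IC50s.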

Assay [6] is filed under the species Rattus norvegicus. Kind of assay: Inhibition of U-46,619-induced contraction of Rat thoracic aorta in the presence of indomethacin (control). The format is functional. An outline of the steps:
as §1

The species entered for assay [7] is Rattus norvegicus. Kind of assay: Log of KB that is, inhibition of U-46,619-induced contraction of Rat thoracic aorta in the presence of indomethacin. In kind it is functional.
The species named for assay [8] is Homo sapiens. Kind of assay: Inhibition of 0.5-0.7 uM of U-46,619 induced [14C]5-HT secretion. In kind it is functional. The gist of the method: as §2
The species named for assay [9] is Rattus norvegicus. Briefly: Inhibition against U-46,619-induced contraction of Rat thoracic aorta was determined expressed as pA2. The format is functional. The settings on record: read-out: pA2 (converted).
Assay [10] is filed under the species Rattus norvegicus. Kind of assay: Inhibition of U-46,619-induced contraction of Rat thoracic aorta in the presence of indomethacin(control). In kind it is functional. An outline of the steps:
as §1

The species named for assay [11] is Rattus norvegicus. Kind of assay: Inhibition of U-46,619-induced contraction of Rat thoracic aorta in the presence of indomethacin. The format is functional. The gist of the method: as §1
The species named for assay [12] is Rattus norvegicus. Kind of assay: Inhibition of U-46,619-induced contraction of Rat thoracic aorta expressed as pKB value of the compound. In kind it is functional.
For assay [13], the species on record is Rattus norvegicus. Kind of assay: Inhibition of U-46,619-induced contraction of Rat thoracic aorta in the presence of indomethacin control). The format is functional. The gist of the method:
as §1

A word on the IC50: it is the point on the concentration scale where inhibition reaches its midpoint. Read a low IC50 as greater potency in that assay. As a reminder, the pKB is −log10 of the KB, conventionally taken in molar units. Regarding `COc1cc(CC2c3cc(O)c(O)cc3CCN2Cc2ccc(N)cc2)cc(OC)c1OC` (stereo not given), the pD2 was determined as 8.03 in the assay listed under Rattus norvegicus [1] and 8.26 in the assay listed under Rattus norvegicus [6]. Besides, in the assay listed under Rattus norvegicus [2], the Kb was found to be 162 µM. The half-maximal inhibitory concentration (IC50) in the assay filed under Homo sapiens [3] came to 40 µM; in the assay listed under Homo sapiens [4] it was 27 µM; in the assay listed under Homo sapiens [5], 29.1 µM; in the assay filed under Homo sapiens [8], 27.1 µM. Further, the pKB in the assay filed under Rattus norvegicus [7] was 3.79.

`COc1cc(CC2c3cc(O)c(O)cc3CCN2Cc2ccc(C)cc2)cc(OC)c1OC` (stereo not given): the pD2 in the assay filed under Rattus norvegicus [1] was found to be 7.58; in the assay listed under Rattus norvegicus [10], 8.05. For the same compound, the Kb in the assay filed under Rattus norvegicus [2] is 55 µM; in the assay filed under Rattus norvegicus [9], 30.2 µM. In addition, the values for the IC50 in the assay filed under Homo sapiens [4] and in the assay listed under Homo sapiens [8] were 55.9 µM and 40.4 µM, respectively. Also, the pKB in the assay listed under Rattus norvegicus [7] amounted to 4.26.

With `COc1cc(CC2c3cc(O)c(O)cc3CCN2Cc2ccc(Cl)cc2)cc(OC)c1OC` (stereo not given), the results for the pD2 in the assay filed under Rattus norvegicus [1] and in the assay listed under Rattus norvegicus [6] were 8.09 and 8.1, respectively. The results for the IC50 in the assay listed under Homo sapiens [4] and in the assay listed under Homo sapiens [8] were 119 µM and 128 µM, respectively.

Regarding `COc1cc(CC2c3cc(O)c(O)cc3CCN2Cc2ccc([N+](=O)[O-])cc2)cc(OC)c1OC` (stereo not given), the values for the pD2 in the assay filed under Rattus norvegicus [1] and in the assay filed under Rattus norvegicus [6] were 7.84 and 8.21, respectively. Also, the Kb in the assay filed under Rattus norvegicus [2] was found to be 89.1 µM. The 50% inhibitory concentration (IC50) is 359 µM in the assay listed under Homo sapiens [3], 296 µM in the assay listed under Homo sapiens [4], 289 µM in the assay filed under Homo sapiens [5] and 269 µM in the assay listed under Homo sapiens [8]. Moreover, the negative-log KB (pKB) in the assay filed under Rattus norvegicus [7] turned out to be 4.05.

For the compound `COc1cc(NCc2ccc3nc(N)nc(N)c3c2C)cc(OC)c1OC` [TRIMETREXATE], the Kb in the assay listed under Rattus norvegicus [11] stood at 4.26 µM. In the assay filed under Rattus norvegicus [1], the pD2 amounted to 6.78. In the assay filed under Rattus norvegicus [12], this compound returned a negative logarithm of the KB (pKB) of 5.37. Also, the concentration for half-maximal inhibition (IC50) in the assay listed under Homo sapiens [4] worked out at 0.77 µM; in the assay filed under Homo sapiens [8] it was 0.75 µM.

Regarding `COc1cc(CC2c3cc(O)c(O)cc3CCN2Cc2ccccc2)cc(OC)c1OC` (stereo not given), the pD2 in the assay listed under Rattus norvegicus [1] came out at 7.86; in the assay filed under Rattus norvegicus [6], 8.11. The Kb in the assay filed under Rattus norvegicus [2] came out at 138 µM. Further, the 50% inhibitory concentration (IC50) turned out to be 67.5 µM in the assay listed under Homo sapiens [3], 67.4 µM in the assay listed under Homo sapiens [4], 54.1 µM in the assay listed under Homo sapiens [5] and 66.4 µM in the assay listed under Homo sapiens [8]. In addition, in the assay listed under Rattus norvegicus [7], the pKB came out at 3.86.

As to `COc1ccc(CN2CCc3cc(O)c(O)cc3C2Cc2cc(OC)c(OC)c(OC)c2)cc1` (stereo not given), the pD2 in the assay listed under Rattus norvegicus [1] is 7.64; in the assay listed under Rattus norvegicus [6] it was 8.07. Also, in the assay filed under Rattus norvegicus [2], the Kb was 69.2 µM. Also, the IC50 in the assay listed under Homo sapiens [4] came to 50.2 µM; in the assay filed under Homo sapiens [8] it was 56.2 µM. Also, the pKB in the assay listed under Rattus norvegicus [7] is reported as 4.16.

For `COc1cc(CC2c3cc(O)c(O)cc3CCN2Cc2ccc(Cl)c(Cl)c2)cc(OC)c1OC` (stereo not given), the pD2 was found to be 8.22 in the assay filed under Rattus norvegicus [1] and 8.12 in the assay filed under Rattus norvegicus [13]. The values for the concentration for half-maximal inhibition (IC50) in the assay listed under Homo sapiens [4] and in the assay filed under Homo sapiens [8] were 257 µM and 264 µM, respectively.
